Here are results for 24 compounds from ChEMBL document CHEMBL1138430, “Novel tetrahydroisoquinolines are histamine H3 antagonists and serotonin reuptake inhibitors” (Bioorg Med Chem Lett, 2007).

The target of data set [1] is Sodium-dependent serotonin transporter (Rattus norvegicus, UniProt P31652). The experiment in a line: Binding affinity at rat SERT.
Data set [2] deals with Sodium-dependent serotonin transporter (Homo sapiens, UniProt P31645). The experiment in a line: Binding affinity at human SERT.
The target of data set [3] is T1, Histamine H3 receptor (Homo sapiens, UniProt Q9Y5N1). As to the kind of experiment: Binding affinity at human histamine H3 receptor.
Data set [4] concerns the target T1, Histamine H3 receptor. As to the kind of experiment: Antagonist activity at human histamine H3 receptor. In kind it is functional. The following applies: read-out: pA2 (converted).
The subject of data set [5] is Rattus norvegicus. The experiment in a line: (§1) Volume of distribution at steady state in po and iv dosed rat. Type of data set: ADME, organism-based. Conditions: in vivo; call rule not given here.
For data set [6], the system named is Rattus norvegicus. The experiment in a line: (§2) Half life in po and iv dosed rat. In kind it is ADME, organism-based. The following applies: in vivo.
The subject of data set [7] is Rattus norvegicus. The experiment in a line: (§3) Bioavailability in po dosed rat. The following applies: in vivo. In kind it is ADME, organism-based.
Data set [8] is described as follows: Cmax in rat brain at 10 mg/kg, po. Type of data set: ADME, organism-based. Also on record: dose 10 mg/kg, route oral.
Data set [9] is described as follows: Plasma clearance in po and iv dosed rat. In kind it is ADME, organism-based.
Data set [10] in a line: as §2. In kind it is ADME, organism-based. The following applies: in vivo.
Data set [11] relates to Voltage-gated potassium channel. The experiment in a line: Binding affinity for potassium channel at 1 uM. Type of data set: protein assay. Conditions: human.
The subject of data set [12] is Voltage-gated calcium channel. As to the kind of experiment: Binding affinity for calcium channel at 1 uM. In kind it is protein-complex assay. Conditions: human.
The target in data set [13] is Sodium-dependent noradrenaline transporter (Homo sapiens, UniProt P23975). The experiment in a line: Inhibition of [3H]nisoxetine uptake in human NET expressed in MDCK cells. Type of data set: cell-based.
The target in data set [14] is Sodium-dependent dopamine transporter (Homo sapiens, UniProt Q01959). As to the kind of experiment: Inhibition of [3H]WIN-uptake in human DAT expressed in CHO cells. In kind it is cell-based. In short, it runs like this: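 Human DAT expressed in CHO cells; membranes were incubated on ice for 2 h with 10.9 nM [3H]-WIN 35,428, then harvested by rapid filtration. Nonspecific binding was defined with GBR-12909. Ki values are means of at least three experiments run in triplicate, with SEM.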

Data set [15] is described as follows: as §1. Conditions: in vivo, read-out: Vdss. Type of data set: ADME, organism-based.
Data set [16] in a line: as §3. In kind it is ADME, organism-based. The following applies: in vivo.
Data set [17] is filed under the species Rattus norvegicus. The experiment in a line: Ex vivo receptor occupancy at SERT in rat. Type of data set: functional.
For data set [18], the species on record is Rattus norvegicus. The experiment in a line: Ex vivo receptor occupancy at histamine H3 receptor in rat. In kind it is functional.
In a further data set the test system is Brain. The experiment in a line: Drug level in rat brain at 0.1 mg/kg. Conditions: in vivo, read-out: Drug uptake. In kind it is ADME, organism-based. Also on record: dose 0.1 mg/kg.

pKi: −log10 of the molar value.

Sequence of Sodium-dependent serotonin transporter (Homo sapiens, UniProt P31645) (P31645 whole entry): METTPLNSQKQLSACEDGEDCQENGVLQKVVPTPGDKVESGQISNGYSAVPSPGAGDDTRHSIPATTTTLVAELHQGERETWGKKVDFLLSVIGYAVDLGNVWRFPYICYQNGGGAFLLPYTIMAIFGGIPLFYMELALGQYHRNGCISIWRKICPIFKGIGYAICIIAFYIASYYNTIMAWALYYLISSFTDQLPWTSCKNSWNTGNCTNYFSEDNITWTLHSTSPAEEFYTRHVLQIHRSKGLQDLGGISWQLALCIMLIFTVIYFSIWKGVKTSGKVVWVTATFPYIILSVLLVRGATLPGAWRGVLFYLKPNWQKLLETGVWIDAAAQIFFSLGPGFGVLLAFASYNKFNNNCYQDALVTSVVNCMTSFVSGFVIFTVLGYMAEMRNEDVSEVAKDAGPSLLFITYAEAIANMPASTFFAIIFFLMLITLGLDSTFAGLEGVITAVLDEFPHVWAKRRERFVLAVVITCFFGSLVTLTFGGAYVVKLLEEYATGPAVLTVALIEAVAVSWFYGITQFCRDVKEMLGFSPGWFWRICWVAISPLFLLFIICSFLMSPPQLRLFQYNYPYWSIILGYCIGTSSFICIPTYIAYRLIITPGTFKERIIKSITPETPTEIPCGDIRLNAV
T1 sequence (Q9Y5N1 whole entry): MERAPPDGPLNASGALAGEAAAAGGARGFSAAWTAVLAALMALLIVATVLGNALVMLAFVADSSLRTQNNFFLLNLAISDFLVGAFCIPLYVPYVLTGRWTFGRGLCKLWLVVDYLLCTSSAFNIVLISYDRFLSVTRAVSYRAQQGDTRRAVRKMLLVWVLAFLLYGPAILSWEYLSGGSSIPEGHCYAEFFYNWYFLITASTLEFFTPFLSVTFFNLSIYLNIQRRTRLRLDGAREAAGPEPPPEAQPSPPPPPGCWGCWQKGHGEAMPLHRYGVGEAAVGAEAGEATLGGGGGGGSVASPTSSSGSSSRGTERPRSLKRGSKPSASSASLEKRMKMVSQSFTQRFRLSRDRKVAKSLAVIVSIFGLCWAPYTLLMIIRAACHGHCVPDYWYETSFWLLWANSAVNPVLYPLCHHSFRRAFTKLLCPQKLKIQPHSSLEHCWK
Sequence of Sodium-dependent serotonin transporter (Rattus norvegicus, UniProt P31652) (P31652 whole entry): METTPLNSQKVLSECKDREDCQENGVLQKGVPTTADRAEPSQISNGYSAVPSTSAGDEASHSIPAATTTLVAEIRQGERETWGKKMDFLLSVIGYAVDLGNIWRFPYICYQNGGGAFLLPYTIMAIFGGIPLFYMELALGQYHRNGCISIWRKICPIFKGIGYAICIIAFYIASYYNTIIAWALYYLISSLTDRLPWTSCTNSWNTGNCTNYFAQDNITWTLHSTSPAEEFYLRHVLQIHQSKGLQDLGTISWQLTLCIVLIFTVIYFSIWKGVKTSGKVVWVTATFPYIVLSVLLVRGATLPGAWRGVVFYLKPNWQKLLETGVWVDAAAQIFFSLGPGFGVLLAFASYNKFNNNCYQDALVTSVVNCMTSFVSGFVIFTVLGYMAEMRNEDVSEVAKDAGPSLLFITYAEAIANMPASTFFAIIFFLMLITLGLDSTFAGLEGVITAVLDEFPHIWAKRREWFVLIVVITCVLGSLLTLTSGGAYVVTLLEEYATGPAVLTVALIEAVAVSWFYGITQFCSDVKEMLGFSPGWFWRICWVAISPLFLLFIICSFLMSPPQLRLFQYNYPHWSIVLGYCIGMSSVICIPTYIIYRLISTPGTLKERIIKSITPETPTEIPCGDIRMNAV
Sequence of Sodium-dependent dopamine transporter (Q01959 whole entry): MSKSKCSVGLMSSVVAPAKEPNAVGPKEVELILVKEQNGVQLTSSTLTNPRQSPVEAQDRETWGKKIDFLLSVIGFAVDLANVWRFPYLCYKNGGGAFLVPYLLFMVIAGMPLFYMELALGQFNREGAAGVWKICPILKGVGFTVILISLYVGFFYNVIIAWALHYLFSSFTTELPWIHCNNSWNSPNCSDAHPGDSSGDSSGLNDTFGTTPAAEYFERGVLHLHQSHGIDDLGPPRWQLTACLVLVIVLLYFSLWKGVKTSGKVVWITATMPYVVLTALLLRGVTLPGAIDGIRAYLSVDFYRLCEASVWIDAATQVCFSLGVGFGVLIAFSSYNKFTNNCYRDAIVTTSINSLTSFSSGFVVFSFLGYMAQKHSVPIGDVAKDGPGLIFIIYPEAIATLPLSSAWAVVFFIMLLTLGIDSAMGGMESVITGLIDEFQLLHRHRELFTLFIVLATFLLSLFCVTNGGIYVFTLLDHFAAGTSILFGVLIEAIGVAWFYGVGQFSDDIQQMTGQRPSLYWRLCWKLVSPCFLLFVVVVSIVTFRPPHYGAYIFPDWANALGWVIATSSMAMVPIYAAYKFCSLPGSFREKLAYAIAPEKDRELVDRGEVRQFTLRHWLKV
Sequence of Sodium-dependent noradrenaline transporter (P23975 whole entry): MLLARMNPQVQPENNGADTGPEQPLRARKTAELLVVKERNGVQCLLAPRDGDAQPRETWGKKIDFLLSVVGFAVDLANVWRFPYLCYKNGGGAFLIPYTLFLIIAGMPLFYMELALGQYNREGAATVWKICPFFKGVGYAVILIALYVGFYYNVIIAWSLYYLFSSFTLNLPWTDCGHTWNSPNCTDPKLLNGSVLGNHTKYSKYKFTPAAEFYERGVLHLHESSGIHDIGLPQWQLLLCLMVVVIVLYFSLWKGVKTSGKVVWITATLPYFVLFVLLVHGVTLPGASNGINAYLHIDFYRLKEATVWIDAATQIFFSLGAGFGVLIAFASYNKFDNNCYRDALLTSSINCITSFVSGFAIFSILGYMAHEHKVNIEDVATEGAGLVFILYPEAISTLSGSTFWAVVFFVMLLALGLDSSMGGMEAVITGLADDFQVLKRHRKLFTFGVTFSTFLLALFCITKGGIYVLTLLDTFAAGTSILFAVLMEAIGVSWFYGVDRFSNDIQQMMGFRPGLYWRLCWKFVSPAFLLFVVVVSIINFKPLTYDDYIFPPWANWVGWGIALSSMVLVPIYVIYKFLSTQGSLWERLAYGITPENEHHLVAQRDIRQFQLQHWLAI

Broadly, the pKi is the Ki on a negative log10 scale, so that one unit is a factor of ten. Low values mean a high Ki, high ones a low Ki. As for `CN1Cc2cc(OCCCN3CCC(F)CC3)ccc2C(c2ccc(Cl)c(Cl)c2)C1` (stereo unspecified), the pKi was 8.08 in [1], 7.68 in data set [2] and 7.51 on Histamine H3 receptor [3]. Further, the Kb on Histamine H3 receptor [4] was 33.1 nM.

Consider `CN1Cc2cc(OCCCN3CCC(F)CC3)ccc2C(c2cccc(Cl)c2)C1` (stereo unspecified), for which, in data set [2], the pKi is 7.62. Also, the Kb at Histamine H3 receptor [4] was 1.38 nM.

Turning to `COc1cccc(C2CN(C)Cc3cc(OCCCN4CCC(F)CC4)ccc32)c1` (stereo unspecified), the pKi in [1] was 8.37; in data set [2], 8.37; at Histamine H3 receptor [3], 8.70. Besides, on Histamine H3 receptor [4], the Kb is 0.851 nM.

For `CN1Cc2cc(OCCCN3CCC(F)CC3)ccc2C(c2ccccc2)C1` (stereo unspecified), the pKi is 7.34 in data set [2] and 8.48 at Histamine H3 receptor [3]. On Histamine H3 receptor [4], the Kb is 0.724 nM.

Regarding `COc1ccc(C2CN(C)Cc3cc(OCCCN4CCOCC4)ccc32)cc1` (stereo unspecified), the Kb on Histamine H3 receptor [4] is 2.29 nM.

For `COc1ccc(C2CN(C)Cc3cc(OCCCN4CCC(F)CC4)ccc32)cc1Cl` (stereo unspecified), the pKi in data set [1] is 8.28; in [2] it was 8.24; at Histamine H3 receptor [3] it was 8.01. Also, the Kb on Histamine H3 receptor [4] was 6.17 nM.

As a reminder, the Cmax is the highest concentration seen after dosing. Consider `COc1ccc(C2CN(C)Cc3cc(OCCCN4CCC(F)CC4)ccc32)cc1` (racemic), for which the negative logarithm of the Ki (pKi) was 8.77 in [1] and 8.57 in data set [2]. The same compound showed a Vdss in the data set on Rattus norvegicus [5] of 19.9 L/kg. This compound also returned a t1/2 with Rattus norvegicus [6] of 16 h. Also, the F in the data set with Rattus norvegicus [7] was 6%. The Cmax in data set [8] turned out to be 1500 nM.

Consider `CSc1ccc(C2CN(C)Cc3cc(OCCCN4CCC(F)CC4)ccc32)cc1` (stereo in doubt; (-)/-12p), for which the pKi in data set [1] was 8.30; in data set [2] it was 8.38.

For the compound `Cc1ccc(C2CN(C)Cc3cc(OCCCN4CCC(F)CC4)ccc32)cc1` (stereo unspecified), the pKi in data set [1] is 8.36; in [2], 7.89; on Histamine H3 receptor [3], 8.08.

As to `CN1Cc2cc(OCCCN3CCC(F)CC3)ccc2C(c2ccc(C(F)(F)F)cc2)C1` (stereo unspecified), the negative logarithm of the Ki (pKi) in data set [1] was 7.85; in data set [2], 8.07; on Histamine H3 receptor [3] it was 7.74.

`CN1Cc2cc(OCCCN3CCC(F)CC3)ccc2C(c2ccc(Cl)cc2)C1` (stereo unspecified): the negative-log Ki (pKi) was 7.80 in [1] and 8.08 at Histamine H3 receptor [3].

Turning to `CN1Cc2cc(OCCCN3CCC(F)CC3)ccc2C(c2cccc(C(F)(F)F)c2)C1` (stereo unspecified), the negative-log Ki (pKi) is 7.52 in data set [1], 7.82 in [2] and 7.96 on Histamine H3 receptor [3].

Turning to `CN1Cc2cc(OCCCN3CCC(F)CC3)ccc2C(c2ccc(SC(F)(F)F)cc2)C1` (stereo unspecified), the negative-log Ki (pKi) is 7.44 in [1], 7.47 in data set [2] and 7.34 on Histamine H3 receptor [3].

In the case of `CN1Cc2cc(OCCCN3CCC(F)CC3)ccc2C(c2ccc(OC(F)F)cc2)C1` (stereo unspecified), the results for the pKi (in data set [2]; on Histamine H3 receptor [3]) were 8.37 and 8.00, respectively. Further, at Histamine H3 receptor [4], the Kb is 4.37 nM.

As a reminder, the half-life is the time in which the quantity being followed falls by half. Low readings indicate rapid decline, high ones slow decline. Turning to `COc1ccc(C2CN(C)Cc3cc(OCCCN4CCC(F)CC4)ccc32)cc1` (stereo in doubt; 12b), the clearance in data set [9] came out at 32.3 mL/min/kg. For the same compound, the Vdss in the data set on Rattus norvegicus [5] stood at 5.1 L/kg. In data set [10], the half-life was 13.3 h. The compound further yielded a F in the data set on Rattus norvegicus [7] of 13%.

Regarding `COc1ccc(C2CN(C)Cc3cc(OCCCN4CCC(F)CC4)ccc32)cc1` (single isomer, unassigned; (-)), the results for the pKi in data set [1] and in [2] were 8.35 and 8.03, respectively.

Regarding `CN1Cc2cc(OCCCN3CCC(F)CC3)ccc2C(c2ccc(C#N)cc2)C1` (stereo unspecified), the negative-log Ki (pKi) in data set [1] is 8.11; in data set [2], 7.80; on Histamine H3 receptor [3], 8.46. At Histamine H3 receptor [4], the Kb was 1.41 nM.

As usually defined, the bioavailability is the share of a dose that reaches the circulation, judged against a reference dose that is usually intravenous. As a reminder, the ED50 is the dose at which the effect has come halfway, by size or by number of responders. Consider `CSc1ccc(C2CN(C)Cc3cc(OCCCN4CCC(F)CC4)ccc32)cc1` (racemic), for which the negative logarithm of the Ki (pKi) was 8.70 in data set [1], 6.93 in data set [13] and 7.34 in data set [14]. Also, the Activity result in data set [11] and in data set [12] was “Not Active” each time. This compound also yielded a clearance in [9] of 18.5 mL/min/kg. For the same compound, in [15], the Vd is 9.6 L/kg. The compound also showed a half-life in data set [10] of 9.9 h. Further, the bioavailability in data set [16] was determined as 21%. The Cmax in data set [8] was found to be 2400 nM. Also, the figures for the ED50 in the data set listed under Rattus norvegicus [17] and in the data set filed under Rattus norvegicus [18] were 0.1 mg/kg and 0.05 mg/kg, respectively. In addition, the concentration in the data set with Brain turned out to be 130 nM.

With `CSc1ccc(C2CN(C)Cc3cc(OCCCN4CCC(F)CC4)ccc32)cc1` (stereo in doubt; 12o), the negative logarithm of the Ki (pKi) is 8.64 in [1] and 8.06 in data set [2].

In the case of `CN1Cc2cc(OCCCN3CCC(F)CC3)ccc2C(c2cc(Cl)ccc2Cl)C1` (stereo unspecified), the figures for the negative logarithm of the Ki (pKi) (in [1]; in data set [2]; on Histamine H3 receptor [3]) were 6.92, 6.97 and 8.03, respectively. Moreover, at Histamine H3 receptor [4], the Kb was 4.57 nM.

Regarding `COc1ccc([C@H]2CN(C)Cc3cc(OCCCN4CCOC[C@@H]4C)ccc32)cc1`, at Histamine H3 receptor [3], the pKi is 8.16. On Histamine H3 receptor [4], the Kb was 2.95 nM.

`CN1Cc2cc(OCCCN3CCC(F)CC3)ccc2C(c2ccccc2Cl)C1` (stereo unspecified): the pKi in data set [1] is 7.77; in data set [2], 7.74; at Histamine H3 receptor [3], 8.25.

Turning to `CN1Cc2cc(OCCCN3CCC(F)CC3)ccc2C(c2ccc(S(C)(=O)=O)cc2)C1` (stereo unspecified), the negative-log Ki (pKi) is 7.66 in data set [1] and 6.87 in [2].

For the compound `CCOc1ccc(C2CN(C)Cc3cc(OCCCN4CCC(F)CC4)ccc32)cc1` (stereo unspecified), the results for the pKi (in [1]; in data set [2]; on Histamine H3 receptor [3]) were 8.57, 8.33 and 8.14, respectively. Besides, in [9], the clearance was found to be 29.9 mL/min/kg. For the same compound, the Vd in data set [15] was 15.5 L/kg. The same compound had a half-life in data set [10] of 10.3 h. Besides, the bioavailability in data set [16] amounted to 11%.
